{"source": "paper PMC10085907", "about": "(Clinical Pharmacokinetics, 2023)", "key": {"[1]": {"conditions": "cited from earlier work"}, "CYP3A4": {"system": "CYP3A4", "conditions": "read-out: CYP3A4 inhibition IC50; in vitro; cited from earlier work"}, "[2]": {"format": "in vivo, human", "conditions": "atovaquone/proguanil 250/100 mg alone; N = 16; mean ± SD", "outline": "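Healthy CYP2C19 *1/*1 subjects (PCR-genotyped) in a crossover design; acid reducer given orally once daily for 6 days at the approved maximum dose, then co-dosed with oral atovaquone/proguanil. Plasma sampled to 48 h, urine in 0–8, 8–24 and 24–48 h intervals, both assayed by HPLC-MS/MS. Non-compartmental analysis: t½ = ln2/λz, CL/F = dose/AUCinf, fe = 48-h urinary proguanil/dose.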"}, "[3]": {"conditions": "proguanil alone, previous study; cited from earlier work"}, "[4]": {"conditions": "cited from earlier work", "remark": "listed apart in the source"}, "[5]": {"conditions": "at the therapeutic dose; cited from earlier work"}, "CYP2C19 [6]": {"molecular_target": "T1, CYP2C19 (Homo sapiens, UniProt P33261)", "T1 sequence (P33261 whole entry)": "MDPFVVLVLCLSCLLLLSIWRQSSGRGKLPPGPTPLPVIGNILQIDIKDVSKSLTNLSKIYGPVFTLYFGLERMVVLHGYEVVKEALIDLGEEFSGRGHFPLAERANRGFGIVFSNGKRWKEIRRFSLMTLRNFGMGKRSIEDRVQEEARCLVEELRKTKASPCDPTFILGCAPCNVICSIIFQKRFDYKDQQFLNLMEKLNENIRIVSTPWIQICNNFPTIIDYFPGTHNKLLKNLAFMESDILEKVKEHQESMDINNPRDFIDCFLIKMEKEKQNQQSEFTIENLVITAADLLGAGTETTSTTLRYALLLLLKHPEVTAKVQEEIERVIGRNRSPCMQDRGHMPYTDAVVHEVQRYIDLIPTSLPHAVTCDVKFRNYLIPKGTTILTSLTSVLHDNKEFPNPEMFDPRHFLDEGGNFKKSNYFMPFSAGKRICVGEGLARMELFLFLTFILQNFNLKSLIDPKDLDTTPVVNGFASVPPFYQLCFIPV", "format": "in vivo", "conditions": "healthy CYP2C19 extensive metabolizers; 7 days of dosing"}, "CYP2C19 [7]": {"molecular_target": "T1, CYP2C19", "conditions": "read-out: CYP2C19 half-maximum inhibitory concentration (IC50); in vitro; cited from earlier work"}}}
{"smiles": "O=C1C(O)=C([C@H]2CC[C@H](c3ccc(Cl)cc3)CC2)C(=O)c2ccccc21", "note": "[Atovaquone, atovaquone]", "values": [{"measurement": "Excreted unchanged in the feces", "setting": "[1]", "value": "≥ 94", "unit": "%"}, {"measurement": "IC50", "setting": "CYP3A4", "value": "[…]"}]}
{"smiles": "CC1(C)N=C(N)N=C(N)N1c1ccc(Cl)cc1", "note": "[Cycloguanil, cycloguanil]", "values": [{"measurement": "Metabolic ratio (AUCinf of cycloguanil to AUCinf of proguanil)", "setting": "[2]", "value": 0.35}, {"measurement": "Metabolic ratio (cycloguanil-to-proguanil ratio)", "setting": "[3]", "value": 0.84}]}
{"smiles": "[H]/N=C(\\N/C(=N/[H])Nc1ccc(Cl)cc1)NC(C)C", "note": "[Proguanil, proguanil]", "values": [{"measurement": "Biopharmaceutical Classification System (BCS) class", "setting": "[4]", "value": "class III"}, {"measurement": "Fraction of the dose renally excreted", "setting": "[1]", "value": "40–60%"}]}
{"smiles": "Cc1nc2c(O[C@H]3CCOc4cc(F)cc(F)c43)cc(C(=O)N(C)C)cc2[nH]1", "note": "[Tegoprazan, tegoprazan]", "values": [{"measurement": "Unbound Cmax", "setting": "[5]", "value": "approximately 1.3 µM"}, {"measurement": "Effect on CYP2C19 activity (conclusion from proguanil PK)", "setting": "CYP2C19 [6]", "value": "neither an inhibitor nor an inducer of CYP2C19"}]}
{"smiles": "CNCc1cc(-c2ccccc2F)n(S(=O)(=O)c2cccnc2)c1", "note": "[Vonoprazan, vonoprazan]", "values": [{"measurement": "Unbound maximum plasma concentration (Cmax)", "setting": "[5]", "value": "approximately 0.01 µM"}, {"measurement": "IC50", "setting": "CYP2C19 [7]", "value": 13, "unit": "µM"}]}
{"smiles": "Cc1c(OCC(F)(F)F)ccnc1C[S+]([O-])c1nc2ccccc2[nH]1", "note": "(stereo not drawn) [lansoprazole]", "values": [{"measurement": "Biopharmaceutical Classification System (BCS) class", "setting": "[4]", "value": "class II"}]}
{"smiles": "COc1ccc2[nH]c([S+]([O-])Cc3ncc(C)c(OC)c3C)nc2c1", "note": "(stereo not drawn) [omeprazole]", "values": [{"measurement": "Biopharmaceutical Classification System (BCS) class", "setting": "[4]", "value": "class II"}]}
